{"source": "ChEMBL document CHEMBL4406880", "about": "“Design, synthesis, and bioactivity of dihydropyrimidine derivatives as kinesin spindle protein inhibitors” (Bioorg Med Chem, 2019)", "type_in_all_cases": "functional", "key": {"[1]": {"tested_on": "MDA-MB-468", "assay": "Growth inhibition of human MDA-MB-468 cells assessed as cell viability at 0.1 uM incubated for 48 hrs by sulforhodamine B assay", "settings": "MDA-MB-468, 48 h, read-out: Activity"}, "[2]": {"tested_on": "A549", "assay": "Growth inhibition of human A549/ATCC cells assessed as cell viability at 0.001 uM incubated for 48 hrs by sulforhodamine B assay relative to control", "settings": "A549, 48 h, read-out: Activity"}, "[3]": {"tested_on": "CCRF-CEM", "assay": "Growth inhibition of human CCRF-CEM cells assessed as cell viability at 0.1 uM incubated for 48 hrs by sulforhodamine B assay", "settings": "read-out: Activity"}, "[4]": {"tested_on": "UO-31", "assay": "Growth inhibition of human UO31 cells assessed as cell viability at 100 uM incubated for 48 hrs by sulforhodamine B assay", "settings": "UO-31, 48 h, read-out: Activity"}, "[5]": {"tested_on": "U-251", "assay": "Growth inhibition of human U251 cells assessed as cell viability at 0.1 uM incubated for 48 hrs by sulforhodamine B assay", "settings": "U-251, 48 h, read-out: Activity"}, "[6]": {"tested_on": "NCI/ADR-RES", "assay": "Growth inhibition of human NCI/ADR-RES cells assessed as cell viability at 0.001 uM incubated for 48 hrs by sulforhodamine B assay relative to control", "settings": "read-out: Activity"}, "[7]": {"tested_on": "IGROV-1", "assay": "Growth inhibition of human IGROV1 cells assessed as cell viability at 0.1 uM incubated for 48 hrs by sulforhodamine B assay", "settings": "IGROV-1, 48 h, read-out: Activity"}, "[8]": {"tested_on": "HCT-15", "assay": "Growth inhibition of human HCT15 cells incubated for 48 hrs by sulforhodamine B assay", "settings": "HCT-15, 48 h", "outline": "(§1)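 NCI-60 five-dose mode: five tenfold dilutions (0.01, 0.1, 1, 10, 100 µM) are applied for 48 h to cells in RPMI 1640 with 5% FBS at 37 °C. Endpoint is TCA fixation with sulforhodamine B read at 515 nm. % growth comes from the 0 h and control absorbances. GI50 is the concentration giving a 50% reduction in net cell growth.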"}, "[9]": {"tested_on": "786-0", "assay": "Growth inhibition of human 786-0 cells incubated for 48 hrs by sulforhodamine B assay", "settings": "786-0, 48 h", "outline": "as §1"}, "[10]": {"tested_on": "MCF7", "assay": "Growth inhibition of human MCF7 cells assessed as cell viability at 0.001 uM incubated for 48 hrs by sulforhodamine B assay relative to control", "settings": "MCF7, 48 h, read-out: Activity"}, "[11]": {"tested_on": "U-251", "assay": "Growth inhibition of human U251 cells assessed as cell viability at 1 uM incubated for 48 hrs by sulforhodamine B assay", "settings": "U-251, 48 h, read-out: Activity"}, "[12]": {"tested_on": "IGROV-1", "assay": "Growth inhibition of human IGROV1 cells incubated for 48 hrs by sulforhodamine B assay", "settings": "IGROV-1, 48 h", "outline": "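NCI-60 five-dose SRB assay in RPMI 1640 with 5% FBS, 37 °C, 5% CO2. Compound given at five tenfold dilutions, 0.01–100 µM, for 48 h. Adherent cells fixed with TCA, suspension cells with 16% final TCA. Bound SRB read at 515 nm and growth calculated against time-zero and untreated controls. GI50 taken from dose–response curves as the concentration giving a 50% decrease in net cell growth.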"}, "[13]": {"tested_on": "SK-MEL-5", "assay": "Growth inhibition of human SK-MEL-5 cells assessed as cell viability at 0.1 uM incubated for 48 hrs by sulforhodamine B assay", "settings": "SK-MEL-5, 48 h, read-out: Activity"}, "[14]": {"tested_on": "CAKI-1", "assay": "Growth inhibition of human Caki1 cells assessed as cell viability at 100 uM incubated for 48 hrs by sulforhodamine B assay", "settings": "CAKI-1, 48 h, read-out: Activity"}, "[15]": {"tested_on": "EKVX", "assay": "Growth inhibition of human EKVX cells assessed as cell viability at 0.001 uM incubated for 48 hrs by sulforhodamine B assay relative to control", "settings": "read-out: Activity"}, "[16]": {"tested_on": "TK-10", "assay": "Growth inhibition of human TK10 cells incubated for 48 hrs by sulforhodamine B assay", "settings": "TK-10, 48 h", "outline": "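NCI-60 five-dose SRB assay. Cells were exposed for 48 h to tenfold dilutions of 0.01, 0.1, 1, 10 and 100 µM, in RPMI 1640 with 5% FBS. Plates fixed with TCA at the time of drug addition served as the time-zero reference. GI50 is the concentration giving a 50% reduction in net growth. TGI is total growth inhibition. LC50 is a net 50% loss of the initial cells.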"}, "[17]": {"tested_on": "NCI-H322M", "assay": "Growth inhibition of human NCI-H322M cells assessed as cell viability at 0.001 uM incubated for 48 hrs by sulforhodamine B assay relative to control", "settings": "read-out: Activity"}, "[18]": {"tested_on": "SNB-19", "assay": "Growth inhibition of human SNB19 cells assessed as cell viability at 100 uM incubated for 48 hrs by sulforhodamine B assay", "settings": "SNB-19, 48 h, read-out: Activity"}, "[19]": {"tested_on": "HCT-116", "assay": "Growth inhibition of human HCT116 cells assessed as cell viability at 0.1 uM incubated for 48 hrs by sulforhodamine B assay", "settings": "HCT-116, 48 h, read-out: Activity"}, "[20]": {"tested_on": "MDA-MB-435", "assay": "Growth inhibition of human MDA-MB-435 cells assessed as cell viability at 0.1 uM incubated for 48 hrs by sulforhodamine B assay", "settings": "MDA-MB-435, 48 h, read-out: Activity"}, "[21]": {"tested_on": "TK-10", "assay": "Growth inhibition of human TK10 cells assessed as cell viability at 0.001 uM incubated for 48 hrs by sulforhodamine B assay relative to control", "settings": "TK-10, 48 h, read-out: Activity"}, "[22]": {"tested_on": "CAKI-1", "assay": "Growth inhibition of human Caki1 cells assessed as cell viability at 0.1 uM incubated for 48 hrs by sulforhodamine B assay", "settings": "CAKI-1, 48 h, read-out: Activity"}, "[23]": {"tested_on": "NCI-H23", "assay": "Growth inhibition of human NCI-H23 cells assessed as cell viability at 1 uM incubated for 48 hrs by sulforhodamine B assay", "settings": "NCI-H23, 48 h, read-out: Activity"}, "[24]": {"tested_on": "OVCAR-3", "assay": "Growth inhibition of human OVCAR3 cells assessed as cell viability at 100 uM incubated for 48 hrs by sulforhodamine B assay", "settings": "OVCAR-3, 48 h, read-out: Activity"}, "[25]": {"settings": "read-out: LC50 (the source's name)"}, "[26]": {"settings": "read-out: pLC50 (the source's name) (converted)"}}}
{"compound": "CC1=C(C(=O)OCc2ccccc2)C(c2ccc3c(c2)OCO3)n2c(nc3ccccc32)N1", "note": "(racemic)", "values": [{"measurement": "viability at 0.1 µM", "setting": "[1]", "value": 94, "unit": "%"}, {"measurement": "viability at 0.001 µM", "setting": "[2]", "value": 95, "unit": "%"}, {"measurement": "viability at 0.1 µM", "setting": "[3]", "value": 98, "unit": "%"}, {"measurement": "viability at 100 µM", "setting": "[4]", "value": -7, "unit": "%"}, {"measurement": "viability at 0.1 µM", "setting": "[5]", "value": 96, "unit": "%"}, {"measurement": "viability at 0.001 µM", "setting": "[6]", "value": 93, "unit": "%"}, {"measurement": "viability at 0.1 µM", "setting": "[7]", "value": 93, "unit": "%"}, {"measurement": "GI50", "setting": "[8]; read-out: GI50", "value": 0.37, "unit": "µM"}, {"measurement": "LC50 (concentration causing 50% net cell kill)", "setting": "[8]; read-out: LC50", "value": "> 100", "unit": "µM"}, {"measurement": "TGI", "setting": "[8]; read-out: TGI", "value": "> 100", "unit": "µM"}, {"measurement": "GI50", "setting": "[8]; read-out: pGI50 (converted)", "value": 0.372, "unit": "µM"}, {"measurement": "LC50 (concentration causing 50% net cell kill)", "setting": "[8]; read-out: pLC50 (converted)", "value": "> 100", "unit": "µM"}, {"measurement": "TGI", "setting": "[8]; read-out: pTGI", "value": "> 100", "unit": "µM"}, {"measurement": "GI50", "setting": "[9]; read-out: GI50", "value": 0.47, "unit": "µM"}, {"measurement": "CC50", "setting": "[9]; [25]", "value": "> 100", "unit": "µM"}, {"measurement": "TGI", "setting": "[9]; read-out: TGI", "value": "> 100", "unit": "µM"}, {"measurement": "GI50", "setting": "[9]; read-out: pGI50 (converted)", "value": 0.468, "unit": "µM"}, {"measurement": "CC50", "setting": "[9]; [26]", "value": "> 100", "unit": "µM"}, {"measurement": "TGI", "setting": "[9]; read-out: pTGI", "value": "> 100", "unit": "µM"}, {"measurement": "viability at 0.001 µM", "setting": "[10]", "value": 86, "unit": "%"}, {"measurement": "viability at 1 µM", "setting": "[11]", "value": 26, "unit": "%"}, {"measurement": "GI50", "setting": "[12]; read-out: GI50", "value": 0.62, "unit": "µM"}, {"measurement": "CC50", "setting": "[12]; [25]", "value": "> 100", "unit": "µM"}, {"measurement": "TGI", "setting": "[12]; read-out: TGI", "value": "> 100", "unit": "µM"}, {"measurement": "GI50", "setting": "[12]; read-out: pGI50 (converted)", "value": 0.617, "unit": "µM"}, {"measurement": "CC50", "setting": "[12]; [26]", "value": "> 100", "unit": "µM"}, {"measurement": "TGI", "setting": "[12]; read-out: pTGI", "value": "> 100", "unit": "µM"}, {"measurement": "viability at 0.1 µM", "setting": "[13]", "value": 98, "unit": "%"}, {"measurement": "viability at 100 µM", "setting": "[14]", "value": 23, "unit": "%"}, {"measurement": "viability at 0.001 µM", "setting": "[15]", "value": 91, "unit": "%"}, {"measurement": "GI50", "setting": "[16]; read-out: GI50", "value": "> 100", "unit": "µM"}, {"measurement": "CC50", "setting": "[16]; [25]", "value": "> 100", "unit": "µM"}, {"measurement": "TGI", "setting": "[16]; read-out: TGI", "value": "> 100", "unit": "µM"}, {"measurement": "GI50", "setting": "[16]; read-out: pGI50 (converted)", "value": "> 100", "unit": "µM"}, {"measurement": "CC50", "setting": "[16]; [26]", "value": "> 100", "unit": "µM"}, {"measurement": "TGI", "setting": "[16]; read-out: pTGI", "value": "> 100", "unit": "µM"}, {"measurement": "viability at 0.001 µM", "setting": "[17]", "value": 96, "unit": "%"}, {"measurement": "viability at 100 µM", "setting": "[18]", "value": 28, "unit": "%"}, {"measurement": "viability at 0.1 µM", "setting": "[19]", "value": 100, "unit": "%"}, {"measurement": "viability at 0.1 µM", "setting": "[20]", "value": 46, "unit": "%"}, {"measurement": "viability at 0.001 µM", "setting": "[21]", "value": 92, "unit": "%"}, {"measurement": "viability at 0.1 µM", "setting": "[22]", "value": 74, "unit": "%"}, {"measurement": "viability at 1 µM", "setting": "[23]", "value": 54, "unit": "%"}, {"measurement": "viability at 100 µM", "setting": "[24]", "value": -10, "unit": "%"}]}
